# Shown are actives, neighbours in structure and some others; about 1.5% of the full set was active somewhere.
# FLuc act counter – affects firefly luciferase, flagging false hits in luciferase stimulation screens; ATPlite luciferase biochemical, luminescence, 10 min; 0 = ATP-free wells, 1 = DMSO control; P08659; activation factor at 10 µM; 200,000 tested, under 10 active;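 active = luciferase activation factor, scaled between plate controls, of at least 2 with compound at 10 µM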
# Target sequence (P08659 whole entry, looked up): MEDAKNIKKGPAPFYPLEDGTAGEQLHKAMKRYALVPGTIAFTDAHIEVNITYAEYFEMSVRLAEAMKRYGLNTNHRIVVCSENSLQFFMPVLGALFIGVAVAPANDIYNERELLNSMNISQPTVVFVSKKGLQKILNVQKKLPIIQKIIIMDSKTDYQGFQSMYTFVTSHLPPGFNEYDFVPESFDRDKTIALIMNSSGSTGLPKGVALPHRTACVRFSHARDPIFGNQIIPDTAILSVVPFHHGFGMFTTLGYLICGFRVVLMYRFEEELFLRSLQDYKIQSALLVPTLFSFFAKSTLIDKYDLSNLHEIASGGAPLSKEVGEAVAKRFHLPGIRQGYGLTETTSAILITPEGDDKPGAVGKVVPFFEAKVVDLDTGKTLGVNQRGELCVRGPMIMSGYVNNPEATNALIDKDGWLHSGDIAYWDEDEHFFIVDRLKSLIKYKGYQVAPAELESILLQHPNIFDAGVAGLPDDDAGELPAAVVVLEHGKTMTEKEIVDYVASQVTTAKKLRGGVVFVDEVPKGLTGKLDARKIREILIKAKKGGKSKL
#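 Material: Luciferase/luciferin reagent mix; Doses: test compounds dosed from 2 mM stocks in 100% DMSO; Schedule: 10 min incubation after luciferase reagent addition, room temperature; Measured by: luminescence from luciferase reaction; Read-out: luminescence gain marking luciferase activators.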
# PPC-1+TRAIL kill – PPC-1 cancer cell killing with TRAIL present. actives 0.41% (n = 220,000). PPC-1 cells + TRAIL, ATPLite viability luminescence. cell killing (% activity), % at 4 µM or 5 µM;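 active = cell killing above 50% in the first pass at 4 µM, then a duplicate retest at 5 µM averaging 50% or more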;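 note: plate controls were cells with TRAIL plus DMSO for no effect and medium-only wells lacking cells for full effect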
# TRAIL sens C8 – caspase-8 TRAIL sensitization; NB7+C8 cells + TRAIL, ATPlite viability luminescence; AID 624354; inhibition (viability loss, TRAIL sensitization), % at 10 µM; actives 1% (n = 360,000);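 active = compounds causing at least 50% loss of cell viability in the single-dose screen, relative to plate controls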
# FLuc inh counter – counter-screen for luciferase assay inhibitors: firefly luciferase inhibition. P08659. ATPLite firefly luciferase biochemical luminescence, 10 min. inhibition, % at 10 µM. actives 1.5% (n = 200,000);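 active = inhibition above about 50% when tested at 10 µM, limit read from the data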
# The depositor's hits bear a star; / = no result shown; ! = a repeat was not active.
SMILES,FLuc act counter,PPC-1+TRAIL kill,TRAIL sens C8,FLuc inh counter
Oc1c(CNc2ccccc2)cc(COCc2ccccc2)c2cccnc12,/,/,6.8,/
Cc1ccc(N(C)S(=O)(=O)c2cccc(C(=O)OCC(=O)c3c(N)n(C)c(=O)n(C)c3=O)c2)cc1,/,/,-0.1,/
COc1ccc(-c2cc(C(=O)N3CCCCCC3)no2)cc1,/,/,25.9,/
CCCOc1ccc(/C=N/Nc2ccccn2)cc1OC,0.4,25.3,31.0,58.5*
Cc1cccc(/C=C/c2nc3ccccc3c(=O)[nH]2)c1,0.3,40.7,55.0*,67.8*
CCc1ccc(C(=O)/C=C/c2cnn(C)c2C)s1,0.1,29.1,24.9,85.7*
CCOC(=O)c1c(C)oc2c(F)c(F)c(F)c(F)c2c1=O,1,21.1,94.0*,-4.8
Cc1cc(C(=O)N/N=C/c2ccc(O)c(O)c2O)c(C)n1-c1ccccc1,0.3,24.2,36.2,70.1*
Cc1ccc(Nc2nc(N)c3ccccc3n2)cc1Cl,/,/,68.8*,/
CC(C)C(=O)NC(NC1CCS(=O)(=O)C1)C(Cl)(Cl)Cl (centres undefined),1.1,0.6,-7.1,-5.6
Cc1cc(/C=N/NC(=O)COc2cccc3cccnc23)c(C)n1-c1ccc(O)cc1,0.4,14.1,-11.3,57.2*
Cc1[nH]c2ccccc2c1/C=C/c1nc2ccccc2c(=O)[nH]1,/,11.6,5.1,/
COc1ccc(-c2noc(COc3ccc4c(c3)OCO4)n2)cc1,1,21.6,9.1,-1.4
CC(=O)Nc1ccc(N=Cc2c(O)c(C(=O)Nc3ccccc3)cc3ccccc23)cc1,0.1,-0.9,/,94.9*
Cc1ccc(NC(=O)c2cnn(-c3ccccc3)c2C)cc1,/,/,45.1,/
N=c1n(CC(=O)c2ccc(Br)s2)c2ccccc2n1Cc1ccccc1,/,2.8,55.6*,/
CN1/C(=C\C(=O)c2cccnc2)Sc2ccccc21,0.5,16.5,18.7,54.7*
Cc1ccc(-c2noc(-c3ccccc3F)n2)cc1,0.4,6.7,25.5,56.7*
O=C(NC(=S)N1CCN(c2ccc([N+](=O)[O-])cc2)CC1)c1ccccc1F,1,53.2*,-1.9,-3.7
COc1ccccc1CNC(=O)CCS(=O)(=O)c1cccs1,1,10.7,1.5,-3.9
CC(C)Cc1nc2oc3c(NCCCN4CCOCC4)ncnc3c2c2c1CCC2,1.1,18.3,17.5,-7.4
COCCCn1c(=N)c(C(=O)NCC2CCCO2)cc2c(=O)n3ccccc3nc21 (centres undefined),1,10.2,2.3,-0.8
O=C(CN1C(=O)c2cccc3cccc1c23)NCc1cccnc1,1.1,-11.6,-18.4,-6.7
CCc1c(C)nc2cc(-c3ccc(Cl)cc3)[nH]n2c1=O,/,/,-0.2,/
CNS(=O)(=O)c1cccc(C(=O)OCC(=O)c2ccc3c(c2)OCCO3)c1,/,/,43.1,/
SMILES,FLuc act counter,PPC-1+TRAIL kill,TRAIL sens C8,FLuc inh counter
O=C(CSc1nnc(NC(=O)c2ccccc2)s1)NCC1CCCO1 (centres undefined),/,/,56.1*,/
O=c1c2c(nc3cc(-c4ccc(F)cc4)[nH]n13)CCCC2,0.3,43.4,53.3*,67.6*
Oc1ccc(-c2cn3ccccc3n2)cc1,/,38.4,62.6*,/
CCOC(=O)Cc1csc(NC(=O)c2cc3c(s2)CCCC3)n1,0.4,48.5,53.7*,61.1*
Oc1ccccc1-c1n[nH]c(-c2ccccc2O)n1,/,/,60.2*,/
COc1ccc(Cc2nnc(N/N=C/c3ccc(Br)cc3)[nH]c2=O)cc1OC,/,-6.8,-4.1,/
OC(c1cc(-c2cccc(Cl)c2)nc2ccccc12)C1CCCCN1 (centres undefined),/,/,67.0*,/
Cc1ccc(CSc2sc(C(=O)c3ccccc3)c(N)c2C#N)cc1,1.1,-0.6,-5.1,-8.7
COc1ccc(C(=O)N=c2sc3ccccc3n2C)cc1,0.3,41.4,42.3,69.1*
N#CC1=C(N)OC2=C(C(=O)CC(c3ccccc3)C2)C1c1ccoc1 (centres undefined),1,85.2*,1.7,-2.1
COc1ccc(Oc2cc(F)nc(N)n2)cc1,1.1,0.6,16.4,-9.6
COc1cccc(/C=N/Nc2nc3ccccc3n3cnnc23)c1,1.1,19.0,24.1,-8.6
Cc1ccccc1Cn1nnc2c1C(=O)c1ccccc1C2=O,/,/,51.5*,/
CN(C)CCCNc1ncnc2c1cnn2-c1ccccc1,1,12.8,-6.9,3.7
O=C(NC(=S)NCc1ccc(-c2nc3ccccc3s2)cc1)c1ccco1,1,4.3,13.8,-1.0
Cc1ccc(C(=O)OCn2ncc(Cl)c(Cl)c2=O)cc1,1,25.2,93.8*,-2.1

# Bioassay records deposited in PubChem by Sanford-Burnham Center for Chemical Genomics.
